Laboratory results as given in ChEMBL document CHEMBL4834414 (J Med Chem, 2021).
Calls of active or inactive are those of the source. The rule behind the calls is not given here.

Tests used:
[1] = target: T1, Microtubule-associated protein 1 light chain 3 alpha (Homo sapiens, UniProt Q9H492); assay: Displacement of sGFP-p62-LIR peptide from human N-terminal SNAP-fused LC3A by time-resolved FRET assay
Summary of the method: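 HTRF displacement: 10 nM N-terminal SNAP-LC3A labeled with terbium cryptate (donor) and 1 μM p62-LIR-sGFP (acceptor), with compound at varying concentrations in 1% DMSO. Buffer 25 mM HEPES pH 7.5, 150 mM KF, 10% glycerol, 0.1% CHAPS, 5 mM DTT. Incubated 2 h at RT; excitation 340 nm, emission read at 520 and 620 nm. IC50 with SD; Ki calculated.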

[2] = target: T1, Microtubule-associated protein 1 light chain 3 alpha; assay: Binding affinity to recombinant LC3A (unknown origin) assessed as shift of melting temperature by differential scanning fluorimetry
Summary of the method: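 LC3A at 30 μM in HTRF buffer with 0.1% CHAPS, 2.5× SYPRO orange, 300 μM inhibitor and 1% DMSO, with a no-protein background. Heated 25.0 to 79.8 °C at 1 °C/min; excitation 490 nm, emission 570 nm. Tm taken as the first-derivative maximum; ΔTm against DMSO control. Triplicates in three independent experiments.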

[3] = target: T1, Microtubule-associated protein 1 light chain 3 alpha; assay: Binding affinity to human LC3A expressed in Escherichia coli BL21-(DE3) by isothermal titration calorimetry
Summary of the method: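 His-tagged LC3A from E. coli BL21(DE3), TEV-cleaved and purified by IMAC, reverse IMAC and SEC into HTRF buffer (25 mM HEPES pH 7.5, 150 mM KF, 10% glycerol, 5 mM DTT), plus 0.1% CHAPS and 1% DMSO. ITC at 25 °C, stirring 75 rpm: 80 μM protein; inhibitor at 500 μM or 1 mM. Injection settings optimized per compound; dilution heats checked by blank titrations.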

[4] = target: T2, Microtubule-associated protein 1 light chain 3 beta (Homo sapiens, UniProt Q9GZQ8); assay: Displacement of sGFP-p62-LIR peptide from human N-terminal SNAP-fused LC3B by time-resolved FRET assay
[5] = target: T1, Microtubule-associated protein 1 light chain 3 alpha; assay: Binding affinity to human LC3A expressed in Escherichia coli BL21-(DE3) by single site binding model based isothermal titration calorimetry
Summary of the method: (§1)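 Human Atg8-family proteins (LC3A, LC3C, GABARAP, GABARAPL1, GABARAPL2) expressed with a modified Ub tag, equilibrated in 50 mM Na2HPO4, 100 mM NaCl, 5% DMSO, pH 7.0; ligand prepared in the same buffer. ITC at 25 °C: 0.4 mM ligand titrated into 0.020 mM protein in 21 injections. Kd from a nonlinear least-squares fit to a single-site binding model.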

[6] = target: Microtubule-associated protein 1 light chain 3 gamma (Homo sapiens) (UniProt Q9BXW4); assay: Binding affinity to human LC3C expressed in Escherichia coli BL21-(DE3) by single site binding model based isothermal titration calorimetry; summary of the method: as §1
Microtubule-associated protein 1 light chain 3 gamma (Homo sapiens), sequence (Q9BXW4 whole entry): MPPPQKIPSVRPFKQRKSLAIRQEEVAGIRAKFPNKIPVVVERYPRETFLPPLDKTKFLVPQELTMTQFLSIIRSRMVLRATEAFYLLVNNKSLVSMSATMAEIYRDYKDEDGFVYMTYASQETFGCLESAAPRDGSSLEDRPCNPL

[7] = target: Gamma-aminobutyric acid receptor-associated protein-like 1 (Homo sapiens) (UniProt Q9H0R8); assay: Binding affinity to human GABARAPL1 expressed in Escherichia coli T7 by single site binding model based isothermal titration calorimetry; summary of the method: as §1
Gamma-aminobutyric acid receptor-associated protein-like 1 (Homo sapiens), sequence (Q9H0R8 whole entry, looked up): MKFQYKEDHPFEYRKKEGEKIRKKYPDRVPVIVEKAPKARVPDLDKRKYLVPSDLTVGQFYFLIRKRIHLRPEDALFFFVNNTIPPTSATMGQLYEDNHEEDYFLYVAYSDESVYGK

[8] = target: Gamma-aminobutyric acid receptor-associated protein-like 2 (Homo sapiens) (UniProt P60520); assay: Binding affinity to human GABARAPL2 expressed in Escherichia coli T7 by single site binding model based isothermal titration calorimetry; summary of the method: as §1
Gamma-aminobutyric acid receptor-associated protein-like 2 (Homo sapiens), sequence (P60520 whole entry): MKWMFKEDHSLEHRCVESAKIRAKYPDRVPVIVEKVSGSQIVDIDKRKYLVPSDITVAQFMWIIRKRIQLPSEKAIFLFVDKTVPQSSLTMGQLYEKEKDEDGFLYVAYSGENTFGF

[9] = target: Gamma-aminobutyric acid receptor-associated protein (Homo sapiens) (UniProt O95166); assay: Binding affinity to human GABARAP expressed in Escherichia coli T7 by single site binding model based isothermal titration calorimetry; summary of the method: as §1
Gamma-aminobutyric acid receptor-associated protein (Homo sapiens), sequence (O95166 whole entry): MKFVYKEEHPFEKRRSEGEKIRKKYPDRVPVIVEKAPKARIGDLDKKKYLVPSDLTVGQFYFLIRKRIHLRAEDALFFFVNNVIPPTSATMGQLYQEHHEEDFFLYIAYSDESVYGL

[10] = target: T2, Microtubule-associated protein 1 light chain 3 beta; assay: Binding affinity to human LC3B expressed in Escherichia coli BL21-(DE3) by isothermal titration calorimetry
[11] = target: T2, Microtubule-associated protein 1 light chain 3 beta

Row | Compound | IC50 ([1]; read-out: IC50) [µM] | Ki ([1]; read-out: Ki) [µM] | further results
1 | CC(C)CCc1cc(C(=O)Nc2c(O)c3ccc(O)cc3oc2=O)ccc1F | 107 | 21.8 | 
2 | O=C(Nc1c(O)c2ccc(O)cc2oc1=O)c1cccc(CCC2CC2)c1 |  | 13 | 
3 | CCCCS(=O)(=O)Nc1cccc(C(=O)Nc2c(O)c3ccc(O)cc3oc2=O)c1 |  | 26 | 
4 | CC(C)CCc1cccc(C(=O)Nc2c(O)c3ccc(NC(=O)CCC(=O)O)cc3oc2=O)c1 | 217 | 44.3 | 
5 | Cc1c(O)ccc2c(O)c(NC(=O)c3cccc(CCC(C)C)c3)c(=O)oc12 | 160 | 32.7 | ΔTm [2]: 0 °C; Kd [3]: 15.7 µM
6 | CC[C@H](C)[C@H](NC(=O)OC(C)(C)C)C(=O)Nc1c(O)c2ccc(O)cc2oc1=O |  |  | IC50 [4]: Not Active; Ki [4]: Not Active; IC50 [1]: Not Active; Ki [1]: Not Active
7 | CC(C)CCc1cccc(C(=O)Nc2c(O)c3ccc(-c4cccc(C(=O)O)c4)cc3oc2=O)c1 | 35.3 | 7.2 | 
8 | CCCCCc1cccc(C(=O)Nc2c(O)c3ccc(O)cc3oc2=O)c1 |  | 12 | 
9 | O=C(Nc1c(O)c2ccc(O)cc2oc1=O)c1cccc(CCc2ccccc2)c1 |  | 75 | 
10 | CC(C)CCc1cccc(C(=O)Nc2c(O)c3ccc(-c4coc5ccccc45)cc3oc2=O)c1 |  |  | IC50 [4]: Not Active; Ki [4]: Not Active; IC50 [1]: Not Active; Ki [1]: Not Active
11 | CC(C)CCc1cccc(C(=O)Nc2c(O)c3ccc(O)cc3oc2=O)c1 | 64.8 | 13.3 | ΔTm [2]: 1.4 °C; Kd [3]: 17.2 µM
12 | CCn1nccc1-c1ccc2c(O)c(NC(=O)c3cccc(CCC(C)C)c3)c(=O)oc2c1 | 190 | 38.9 | 
13 | CCCC[C@H](NC(=O)OC(C)(C)C)C(=O)Nc1c(O)c2ccc(O)cc2oc1=O | 668 | 137 | Ki [4]: Not Active; IC50 ([4]; read-out: IC50): 668 µM
14 | COc1cccc(C(=O)Nc2c(O)c3ccc(O)cc3oc2=O)c1 |  |  | Ki [4]: Not Active; Ki [1]: Not Active
15 | CC(=O)Nc1ccc2c(O)c(NC(=O)c3cccc(CCC(C)C)c3)c(=O)oc2c1 | 120 | 24.6 | 
16 | CCCSc1cccc(C(=O)Nc2c(O)c3ccc(O)cc3oc2=O)c1 |  | 32 | 
17 | CC(C)CCc1cccc(C(=O)Nc2c(O)c3ccc(NS(=O)(=O)c4cccc5ccccc45)cc3oc2=O)c1 | 31.2 | 6.4 | 
18 | CC(C)CCc1cccc(C(=O)Nc2c(O)c3ccc(NS(=O)(=O)c4ccccc4)cc3oc2=O)c1 | 85.9 | 17.6 | 
19 | O=C(Nc1c(O)c2ccc(O)cc2oc1=O)c1cccc(OCC2CC2)c1 |  | 137 | Ki [4]: Not Active
20 | CO[C@@H]1[C@@H](OC(N)=O)[C@@H](O)[C@H](Oc2ccc3c(O)c(NC(=O)c4ccc(O)c(CC=C(C)C)c4)c(=O)oc3c2C)OC1(C)C |  |  | Activity [5]: Active; Activity [6]: inactive; Activity [7]: inactive; Activity [8]: inactive; Activity [9]: inactive

Row | Compound | IC50 ([1]; read-out: IC50) [µM] | Ki ([1]; read-out: Ki) [µM] | further results
21 | Cc1ccc(S(=O)(=O)Nc2ccc3c(O)c(NC(=O)c4cccc(CCC(C)C)c4)c(=O)oc3c2)cc1 | 59.9 | 12.3 | 
22 | CCCc1cccc(C(=O)Nc2c(O)c3ccc(O)cc3oc2=O)c1 |  | 20 | 
23 | CC(C)C[C@@H](NC(=O)OC(C)(C)C)C(=O)Nc1c(O)c2ccc(O)cc2oc1=O |  |  | IC50 [1]: Not Active; Ki [1]: Not Active
24 | CC(C)Cc1cccc(C(=O)Nc2c(O)c3ccc(O)cc3oc2=O)c1 |  | 20 | 
25 | CC(C)CCc1cccc(C(=O)Nc2c(O)c3ccc(NC(=O)CCCC(=O)O)cc3oc2=O)c1 | 229 | 46.9 | 
26 | Cc1c(O)ccc2c(O)c(NC(=O)c3ccc(O)c(CCC(C)C)c3)c(=O)oc12 | 119 | 24.3 | ΔTm [2]: 0.7 °C; Kd [3]: 14.2 µM
27 | CCCS(=O)(=O)Nc1cccc(C(=O)Nc2c(O)c3ccc(O)cc3oc2=O)c1 |  | 144 | 
28 | CC(C)CCc1cccc(C(=O)Nc2c(O)c3ccc(-c4ccnn4Cc4ccccc4)cc3oc2=O)c1 | 813 | 167 | IC50 [4]: Not Active; Ki [4]: Not Active
29 | Cc1ccccc1S(=O)(=O)Nc1ccc2c(O)c(NC(=O)c3cccc(CCC(C)C)c3)c(=O)oc2c1 | 76 | 15.6 | 
30 | CC(C)CCc1cccc(C(=O)Nc2c(O)c3ccc(-c4ccnn4C)cc3oc2=O)c1 | 219 | 44.8 | 
31 | CC(C)CCc1ccccc1C(=O)Nc1c(O)c2ccc(O)cc2oc1=O | 215 | 44 | 
32 | CCCCc1cccc(C(=O)Nc2c(O)c3ccc(O)cc3oc2=O)c1 |  | 12 | 
33 | CC(C)CS(=O)(=O)Nc1cccc(C(=O)Nc2c(O)c3ccc(O)cc3oc2=O)c1 |  | 53 | 
34 | O=C(Nc1c(O)c2ccc(O)cc2oc1=O)c1cccc(OCc2ccccc2)c1 |  | 44 | 
35 | C=CCOc1cccc(C(=O)Nc2c(O)c3ccc(O)cc3oc2=O)c1 |  | 20 | 
36 | CC(C)CCc1cccc(C(=O)Nc2c(O)c3ccc(-c4ccc(C(=O)O)cc4)cc3oc2=O)c1 | 92.1 | 18.9 | 
37 | CC(C)CCc1cc(C(=O)Nc2c(O)c3ccc(O)cc3oc2=O)ccc1O | 128 | 26.2 | ΔTm [2]: 0.8 °C; Kd [3]: 27.5 µM
38 | COc1ccc(C(=O)Nc2c(O)c3ccc(O)cc3oc2=O)cc1CCC(C)C | 64.4 | 13.2 | 
39 | CC(C)CCc1cccc(C(=O)Nc2c(O)c3ccc(NS(=O)(=O)Cc4ccccc4)cc3oc2=O)c1 | 73.1 | 15 | 
40 | CC(C)(C)OC(=O)NCC(=O)Nc1c(O)c2ccc(O)cc2oc1=O |  |  | IC50 [4]: Not Active; Ki [4]: Not Active; IC50 [1]: Not Active; Ki [1]: Not Active

Row | Compound | IC50 ([1]; read-out: IC50) [µM] | Ki ([1]; read-out: Ki) [µM] | further results
41 | CS(=O)(=O)Nc1cccc(C(=O)Nc2c(O)c3ccc(O)cc3oc2=O)c1 |  | 130 | 
42 | CC(C)Oc1cccc(C(=O)Nc2c(O)c3ccc(O)cc3oc2=O)c1 |  | 103 | 
43 | CCCCSc1cccc(C(=O)Nc2c(O)c3ccc(O)cc3oc2=O)c1 |  | 18 | 
44 | CC(C)CCc1cccc(C(=O)Nc2c(O)c3ccc(-c4ccccc4-c4ccccc4)cc3oc2=O)c1 | 515 | 105 | IC50 [4]: Not Active; Ki [4]: Not Active
45 | CCCCOc1cccc(C(=O)Nc2c(O)c3ccc(O)cc3oc2=O)c1 |  | 69 | 
46 | CCCOc1cccc(C(=O)Nc2c(O)c3ccc(O)cc3oc2=O)c1 |  | 143 | 
47 | CC(C)S(=O)(=O)Nc1cccc(C(=O)Nc2c(O)c3ccc(O)cc3oc2=O)c1 |  | 39 | 
48 | CC(C)Sc1cccc(C(=O)Nc2c(O)c3ccc(O)cc3oc2=O)c1 |  | 47 | 
49 | CCSc1cccc(C(=O)Nc2c(O)c3ccc(O)cc3oc2=O)c1 |  | 42 | 
50 | O=C(Nc1c(O)c2ccc(O)cc2oc1=O)c1cccc(SCC2CC2)c1 |  | 13 | 
51 | O=C(Nc1c(O)c2ccc(O)cc2oc1=O)c1cccc(Oc2ccccc2)c1 |  | 44 | 
52 | CCOc1cccc(C(=O)Nc2c(O)c3ccc(O)cc3oc2=O)c1 |  | 129 | Ki [4]: Not Active
53 | CO[C@@H]1[C@@H](OC(N)=O)[C@@H](O)[C@H](Oc2ccc3c(O)c(NC(=O)c4ccc(O)c(CCC(C)C)c4)c(=O)oc3c2C)OC1(C)C | 16 | 3.3 | IC50 ([4]; read-out: IC50): 72.3 µM; Ki ([4]; read-out: Ki): 8.1 µM; ΔTm [2]: 5.6 °C; Kd [3]: 2.8 µM; Kd [10]: 11.4 µM; ΔTm [11]: 5.6 °C
54 | CC(C)[C@H](NC(=O)OC(C)(C)C)C(=O)Nc1c(O)c2ccc(O)cc2oc1=O |  |  | IC50 [4]: Not Active; Ki [4]: Not Active; IC50 [1]: Not Active; Ki [1]: Not Active
55 | CC(C)CCc1cccc(C(=O)Nc2c(O)c3ccc(NS(=O)(=O)CCc4ccccc4)cc3oc2=O)c1 | 36.7 | 7.5 | IC50 ([4]; read-out: IC50): 66.3 µM; Ki ([4]; read-out: Ki): 7.4 µM
56 | CC(C)CSc1cccc(C(=O)Nc2c(O)c3ccc(O)cc3oc2=O)c1 |  | 52 | 
57 | CC(C)CCc1cccc(C(=O)Nc2c(O)c3ccc(NS(=O)(=O)CC(C)C)cc3oc2=O)c1 | 110 | 22.6 | 
58 | CC(C)CCc1cccc(C(=O)Nc2c(O)c3ccc(-c4cccc5ccccc45)cc3oc2=O)c1 | 42.8 | 8.8 | 
